How the values were obtained:
Mus musculus [1] = test: Percent blood glucose level in mice 4 hours after peroral administration of compound (100 mg/kg); assay type: functional
Summary of the method: (§1)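 Viable yellow obese diabetic mice, six per group, gavaged with 100 mg/kg in saline-2% Emulphor; six vehicle-gavaged controls. Tail blood taken before dosing and at 2 and 4 h. Glucose measured by glucose oxidase method on an autoanalyzer. Values expressed as percent of zero time, mean ±SE of six mice. Significance versus controls by Student's t test, p < 0.05.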

Mus musculus [2] = test: Percent blood glucose level in mice 2 hours after peroral administration of compound (100 mg/kg); assay type: functional; summary of the method: as §1

SMILES	Blood glucose (Mus musculus [1])	Blood glucose (Mus musculus [2])
COc1cccc(C(=O)Cn2ccnc2)c1	121%	110%
Cc1ccccc1C(=O)C[n+]1ccn(C)c1.[Br-]	87%	80%
Cn1cc[n+](CC(=O)c2ccc(Cl)cc2)c1.[Br-]	93%	94%
COc1cccc(C(=O)C[n+]2ccn(C(C)C)c2)c1.[Br-]	83%	79%
Cc1cc(C)c(C(=O)C[n+]2ccn(C)c2)c(C)c1.[Br-]	97%	94%
COc1cccc(C(=O)Cn2ccn(C)c2=S)c1	80%	99%
COc1ccc(C(=O)C[n+]2ccn(C)c2)cc1OC.[Br-]	81%	86%
Cc1ccc(C(=O)C[n+]2ccn(C)c2)cc1C.[Br-]	95%	83%
Cn1cc[n+](CC(=O)c2ccc(C#N)cc2)c1.[Br-]	106%	105%
Cn1cc[n+](CC(=O)c2ccc(O)c(O)c2)c1.[Cl-]	107%	108%
COc1cccc(C(=O)CC[n+]2ccn(C)c2)c1.[I-]	94%	91%
COc1ccc(OC)c(C(=O)C[n+]2ccn(C)c2)c1.[Br-]	86%	78%
Cn1cc[n+](CC(=O)c2ccccc2F)c1.[Br-]	99%	91%
Cn1cc[n+](CC(=O)c2ccco2)c1.[Br-]	92%	72%
CCOc1cccc(C(=O)C[n+]2ccn(C)c2)c1.[Br-]	64%	63%
COc1cccc(C(=O)C[n+]2ccsc2)c1.[Br-]	123%	105%
CO/N=C(/C[n+]1ccn(C)c1)c1ccc(C)cc1.[I-]	81%	86%
Cc1cc[n+](CC(=O)c2ccccc2)cc1.[Br-]	103%	105%
CCOc1ccc(C(=O)C[n+]2ccn(C)c2)cc1.[Br-]	104%	103%
Cc1ccc(C(=O)C[n+]2ccn(C)c2)cc1.[Br-]	53%	57%

SMILES	Blood glucose (Mus musculus [1])	Blood glucose (Mus musculus [2])
COc1cccc(C(=O)C[n+]2ccn(C)c2)c1OC.[Br-]	88%	83%
CC(=O)C[n+]1ccn(-c2ccccc2)c1.[Cl-]	109%	105%
COc1cccc(C(=O)C[n+]2ccn(C)c2)c1.[Br-]	72%	58%
COc1cccc(C(O)C[n+]2ccn(C)c2)c1.[I-] (stereo not drawn)	103%	106%
Cn1cc[n+](C(C)(C)C(=O)c2ccccc2)c1.[Br-]	113%	104%
COc1cccc(C(=O)C[N+]2=CN(C)CC2)c1.[Br-]	97%	81%
Cn1cc[n+](C(C(=O)c2ccccc2)c2ccccc2)c1.[Cl-] (stereo not drawn)	83%	94%
Cn1cc[n+](CC(=O)c2cccc(C(F)(F)F)c2)c1.[I-]	97%	95%
Cc1ccc(C(=O)C[n+]2cc3ccccc3cn2)cc1.[Br-]	108%	115%
Cc1ccc(S(=O)(=O)[O-])cc1.Cn1cc[n+](CC(=O)c2cccc(O)c2)c1	87%	93%
COc1cccc(C(=O)C[n+]2ccn(-c3ccccc3)c2)c1.[Br-]	91%	96%
Cn1cc[n+](CC(=O)c2cccc3ccccc23)c1.[Br-]	110%	90%
Cn1cc[n+](CC(=O)c2ccc(-c3ccccc3)cc2)c1.[Br-]	103%	103%
Cn1cc[n+](CC(=O)c2cccc(Cl)c2)c1.[Br-]	112%	107%
Br.O=C(Cn1ccnc1)c1ccccc1	90%	103%
Cc1ccc(C(=O)C[n+]2csc3ccccc32)cc1.[Br-]	108%	106%
C[n+]1ccn(CC(=O)c2ccccc2)c1.[Br-]	71%	74%
CC(=O)Nc1cccc(C(=O)C[n+]2ccn(C)c2)c1.[Br-]	109%	100%
CCCn1cc[n+](CC(=O)c2ccccc2)c1.[Cl-]	79%	79%
Cn1cc[n+](CC(=O)c2ccc3ccccc3c2)c1.[Br-]	99%	89%

SMILES	Blood glucose (Mus musculus [1])	Blood glucose (Mus musculus [2])
COc1cccc(C(=O)Cn2ccn(C)c2=O)c1	103%	101%
CCCOc1cccc(C(=O)C[n+]2ccn(C)c2)c1.[Br-]	72%	63%
COc1cc(OC)cc(C(=O)C[n+]2ccoc2)c1.[Br-]	97%	95%
COc1cccc(C(=O)C[n+]2ccn(C)c2SC(C)C)c1.[Br-]	121%	101%
Cc1ccc(C(=O)C[n+]2ccn(C)c2)c(C)c1.[Br-]	79%	62%
CCc1ccc(C(=O)C[n+]2ccn(C)c2)cc1.[Br-]	88%	77%
Cn1cc[n+](CC(=O)c2ccc(Cl)c(Cl)c2)c1.[Br-]	79%	94%
COc1cc(OC)cc(C(=O)C[n+]2ccn(C)c2)c1.[Br-]	69%	83%
CC(C(=O)c1ccccc1)[n+]1ccn(C)c1.[Br-] (stereo not drawn)	61%	70%
Cn1cc[n+](CC(=O)c2ccc(C(N)=O)cc2)c1.[Br-]	95%	100%
COc1ccc(C(=O)C[n+]2ccn(C)c2)cc1.[Br-]	77%	70%
Cc1ccc(C(=O)C[n+]2cn(C)c(-c3ccccc3)c2-c2ccccc2)cc1.[Br-]	105%	102%
COc1ccccc1C(=O)C[n+]1ccn(C)c1.[Br-]	97%	90%
Cc1ccc(C(=O)Cn2ccc[n+]2C)cc1.[Br-]	82%	83%
COC(=O)Cn1cc[n+](CC(=O)c2ccccc2)c1.[Br-]	84%	89%
Cc1cccc(C(=O)C[n+]2ccn(C)c2)c1.[Br-]	73%	78%
Cc1n(C)cc[n+]1CC(=O)c1ccccc1.[Cl-]	81%	90%
Cc1ccc(C(=O)C[n+]2ccccn2)cc1.[Br-]	111%	105%
Cc1ccc(C(=O)C[n+]2ccncc2)cc1.[Br-]	112%	122%

— ChEMBL document CHEMBL1124352, “Oral hypoglycemic agents. Discovery and structure-activity relationships of phenacylimidazolium halides” (1989)
